Measurements as given in ChEMBL document CHEMBL3232995, “Synthesis and evaluation of effective photoaffinity probe molecule of furospinosulin-1, a hypoxia-selective growth inhibitor” (Bioorg Med Chem, 2014).
Active and inactive are the calls of the source. The rule behind the calls is not given here.

How the values were obtained:
DU-145 [1] = experiment: Inhibition of transcription factor complex formation in hypoxia-induced human DU145 cells assessed as reduction in nuclear proteins and Sp1 oligonucleotide probe complex at 100 to 300 uM by EMSA; format: functional, cell-based
Summary of the method: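 Nuclear extracts were made from DU145 cells under normoxia or hypoxia. They were pre-incubated on ice for 20 min with compound (100 or 300 µM) in binding buffer: 10 mM Tris-HCl pH 7.5, 50 mM KCl, 5 mM MgCl2, 1 mM DTT, 1% glycerol, BSA, poly(dI-dC). Then 5'-biotinylated Sp1 oligonucleotide (4 fmol per 20 µL) was added for 15 min at room temperature. Complexes were resolved on 5% native PAGE in 0.5× TBE, blotted, and detected by streptavidin-HRP/ECL.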

DU-145 [2] = experiment: Antiproliferative activity against human DU145 cells under hypoxia condition assessed as growth inhibition at 3 to 30 uM after 24 hrs by MTT assay; format: functional, cell-based
Summary of the method: (§1)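 DU145 human prostate cancer cells kept in RPMI 1640 with 10% heat-inactivated FBS and kanamycin (50 µg/ml), 5% CO2, 37 °C. Seeded at 1 × 10⁴ cells/well. Held 4 h normoxic, then 12 h under 1% O2/5% CO2/94% N2 to induce hypoxia genes. Compound then added and plates kept a further 24 h hypoxic. Read-out by MTT, with inhibition as percent of parallel negative controls.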

DU-145 [3] = experiment: Antiproliferative activity against human DU145 cells under normoxia condition assessed as growth inhibition at 10 to 100 uM after 24 hrs by MTT assay; format: functional, cell-based
Summary of the method: (§2)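 DU145 cells were grown in RPMI 1640 with heat-inactivated 10% FBS and kanamycin (50 µg/ml) under humidified 5% CO2 at 37 °C and seeded at 1 × 10⁴ cells/well. Growth under normoxic conditions was measured by colorimetric MTT assay. Inhibition was taken relative to parallel negative controls.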

DU-145 [4] = experiment: Antiproliferative activity against human DU145 cells under hypoxia condition assessed as growth inhibition at 10 to 100 uM after 24 hrs by MTT assay; format: functional, cell-based; summary of the method: as §1
CCRF S-180 [5] = experiment: Antitumor activity against mouse S180 cells allografted in ddY mouse assessed as tumor growth at 25 mg/kg, po administered once every 2 days for 2 weeks relative to control; settings: CCRF S-180, po
CCRF S-180 [6] = experiment: Antitumor activity against mouse S180 cells allografted in ddY mouse assessed as tumor growth at 5 mg/kg, po administered once every 2 days for 2 weeks relative to control; settings: CCRF S-180, po
Mus musculus [7] = experiment: Toxicity in mouse S180 cells allografted in ddY mouse assessed as diarrhea at 5 to 25 mg/kg, po administered once every 2 days for 2 weeks relative to control; format: organism-based, CCRF S-180; parameters: dose 5-25 mg/kg, route oral; settings: in vivo
Summary of the method: (§3)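 Female ddY mice, 6 weeks old, received S180 sarcoma cells (1 × 10⁶ cells/body) subcutaneously in the right ventral flank. Dosing began one week after implantation: oral suspension in 1% CMC-Na, every other day for 2 weeks (7 doses). Tumors were excised and weighed to give the inhibition ratio against control. Four mice per group. Weight loss and diarrhea were watched throughout.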

DU-145 [8] = experiment: Antiproliferative activity against human DU145 cells under hypoxia condition assessed as growth inhibition after 24 hrs by MTT assay; format: functional, cell-based; summary of the method: as §1
DU-145 [9] = experiment: Antiproliferative activity against normoxia-induced human DU145 cells assessed as growth inhibition after 24 hrs by MTT assay; format: functional, cell-based; summary of the method: as §2
Mus musculus [10] = experiment: Toxicity in mouse S180 cells allografted in ddY mouse assessed as weight loss at 5 to 25 mg/kg, po administered once every 2 days for 2 weeks relative to control; format: organism-based, CCRF S-180; parameters: dose 5-25 mg/kg, route oral; settings: in vivo; summary of the method: as §3
CCRF S-180 [11] = experiment: Antitumor activity against mouse S180 cells allografted in ddY mouse assessed as tumor growth at 10 mg/kg, po administered once every 2 days for 2 weeks relative to control; settings: CCRF S-180, po

| Compound | Activity (DU-145 [1]) | growth inhibition (GI) (DU-145 [2]) | growth inhibition (GI) (DU-145 [3]) | growth inhibition (GI) (DU-145 [4]) | other results |
| --- | --- | --- | --- | --- | --- |
| C/C(=C\CC/C(C)=C/CCc1ccoc1)CC/C=C(\C)CC/C=C(\C)CCc1cn(CCCNC(=O)CSC[C@H](NC(=O)c2ccc(C(=O)c3ccccc3)cc2)C(=O)NCCOCCOCCOCCn2cc(CNC(=O)CCCC[C@@H]3SC[C@@H]4NC(=O)N[C@@H]43)nn2)nn1 | inactive | inactive |  |  |  |
| C#CCOC/C(C)=C/CC/C(C)=C/CC/C(C)=C/CC/C(C)=C/CCc1ccoc1 |  |  | Active | Active |  |
| C/C(=C\CC/C(C)=C/CCc1ccoc1)CC/C=C(\C)CC/C=C(\C)CCc1cn(CCCCCNC(=O)CSC[C@H](NC(=O)c2ccc(C(=O)c3ccccc3)cc2)C(=O)NCCOCCOCCOCCn2cc(CNC(=O)CCCC[C@@H]3SC[C@@H]4NC(=O)N[C@@H]43)nn2)nn1 | inactive | inactive |  |  |  |
| C/C(=C\CC/C(C)=C/CC/C(C)=C/CC/C(C)=C/CCc1ccoc1)CO |  |  | Active | Active |  |
| C#CCC/C(C)=C/CC/C(C)=C/CC/C(C)=C/CC/C(C)=C/CCc1ccoc1 |  |  | Active | Active | level, % of control at 25 mg/kg (CCRF S-180 [5]): 11%; level, % of control at 5 mg/kg (CCRF S-180 [6]): 45%; Activity (Mus musculus [7]): Non-toxic; growth inhibition (GI) (DU-145 [8]): Dose-dependent effect; growth inhibition (GI) (DU-145 [9]): Dose-dependent effect; Activity (Mus musculus [10]): Non-toxic; level, % of control at 10 mg/kg (CCRF S-180 [11]): 26% |
| C/C(=C\CC/C(C)=C/CCc1ccoc1)CC/C=C(\C)CC/C=C(\C)CCc1cn(CCOCCOCCNC(=O)CSC[C@H](NC(=O)c2ccc(C(=O)c3ccccc3)cc2)C(=O)NCCOCCOCCOCCn2cc(CNC(=O)CCCC[C@@H]3SC[C@@H]4NC(=O)N[C@@H]43)nn2)nn1 | Active | Active |  |  |  |
| CC(C)=CCC/C(C)=C/CC/C(C)=C/CC/C(C)=C/CCc1ccoc1 |  |  | Active | Active |  |
| CC(=O)OC/C(C)=C/CC/C(C)=C/CC/C(C)=C/CC/C(C)=C/CCc1ccoc1 |  |  | Active | Active |  |
| C#CC/C(C)=C/CC/C(C)=C/CC/C(C)=C/CC/C(C)=C/CCc1ccoc1 |  |  | Active | Active |  |
| CC#CCC/C(C)=C/CC/C(C)=C/CC/C(C)=C/CC/C(C)=C/CCc1ccoc1 |  |  | Active | Active |  |
| C/C(=C\CC/C(C)=C/CCc1ccoc1)CC/C=C(\C)CC/C=C(\C)CCc1cn(CCOCCOCCOCCNC(=O)CSC[C@H](NC(=O)c2ccc(C(=O)c3ccccc3)cc2)C(=O)NCCOCCOCCOCCn2cc(CNC(=O)CCCC[C@@H]3SC[C@@H]4NC(=O)N[C@@H]43)nn2)nn1 | Active | Active |  |  |  |
